High-throughput results as filed in PubChem BioAssay.
An excerpt weighted towards active compounds, which were near 2.7% of everything screened.
HTR2A ag: activates the mouse 5-HT2A serotonin receptor | CHO-K1 mHTR2A beta-arrestin complementation, luminescence; percent of 30 µM serotonin response | 360,000 tested, 0.66% active | P35363 | activation, % at 7.6 µM;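 active = activation above a run cutoff, the mean activation of all tested compounds plus 3 SD, cut at about 14% in these data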;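 note: 0% = plate median of compound wells and 100% = 30 µM serotonin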
Lipid droplet: hepatic lipid droplet formation modulation. AML12 mouse hepatocytes, oleate lipid droplets, BODIPY imaging. inhibition, % at 6.5 µM. 240,000 tested, 0.4% active. AID 1656;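 active = lipid droplet intensity inhibited by at least 50%, with more than 500 cells counted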
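Assay system: AML12 mouse liver cells | Compound: 6.5 µM single-point dosing | Schedule: Overnight exposure | Technique: Fluorescence imaging, 20x objective, two fields per well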
NTR1 agonist: activates human neurotensin receptor 1; 330,000 tested, 0.17% active; activation, % at 20 µM; P30989; NTR1-U2OS beta-arrestin-GFP spot imaging, agonist mode;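 active = activation at or above 40% of the spot to cytoplasm intensity ratio, with at least 20 cells analyzed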;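 note: 0% = DMSO without peptide and 100% = 100 nM NTR1 peptide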
Target sequence (P30989 whole entry, looked up): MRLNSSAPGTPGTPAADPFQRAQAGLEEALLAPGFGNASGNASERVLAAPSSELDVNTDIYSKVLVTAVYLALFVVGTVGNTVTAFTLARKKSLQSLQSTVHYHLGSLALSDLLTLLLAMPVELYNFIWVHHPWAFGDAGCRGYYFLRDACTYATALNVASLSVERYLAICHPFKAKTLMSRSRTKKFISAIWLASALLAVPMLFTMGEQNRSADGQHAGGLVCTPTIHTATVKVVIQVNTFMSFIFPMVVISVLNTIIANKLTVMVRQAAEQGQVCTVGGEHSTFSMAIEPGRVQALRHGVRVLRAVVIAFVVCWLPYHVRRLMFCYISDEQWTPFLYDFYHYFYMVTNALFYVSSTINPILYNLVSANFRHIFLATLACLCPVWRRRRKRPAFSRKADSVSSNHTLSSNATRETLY
MC4R antagonist: antagonists of human melanocortin 4 receptor (MC4R); P32245; MC4R-expressing cells, MTII-stimulated cAMP, LANCE TR-FRET; inhibition, % at 6.5 µM; 360,000 tested, 0.48% active;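 active = inhibition above its plate's cutoff, the mean of tested wells on that plate plus 3 SD, cut at about 29% in these data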;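 note: 0% = Melanotan II alone and 100% = Melanotan II plus saturating MCL0020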
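Assay system: human MC4R-expressing U2OS cells; reagent: Melanotan II stimulation of cells; dosing: 6.5 µM single dose; timing: compound 30 min, challenge 1 h, detection 1 h; signal: TR-FRET cAMP assay; replicates: one well per compound, no replicates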
PREPL inh: inhibits the human prolyl oligopeptidase-like enzyme | Q4J6C6 | recombinant PREPL, fluorescence polarization activity-based probe | inhibition, % at 5.96 µM | 320,000 tested, 0.68% active | AID 2751; in the data active = inhibition above about 43%;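 note: 0% = enzyme with DMSO and 100% = wells lacking enzyme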
MC4R ag barr: agonists of human melanocortin 4 receptor (MC4R) beta-arrestin; AID 540308; P32245; activation, % at 8.9 µM; 360,000 tested, 0.98% active; U2OS MC4R beta-arrestin complementation, luminescence; percent of melanotan II response, DMSO zero;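 active = activation above a per-plate cutoff, the mean activation of sample wells on that plate plus 3 SD, cut at about 8% in these data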
MC4R barr ag: human MC4R beta-arrestin agonism confirmation | shares compounds with MC4R ag barr | U2OS MC4R beta-arrestin recruitment, luminescence; scaled DMSO 0%, Melanotan II 100% | activation, % at 8.9 µM | 2,400 tested, 31% active | AID 602192;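 active = mean activation across replicates above the hit cutoff set in the earlier primary screen, cut at about 8% in these data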
MOR-DOR barr ag: activates mu-delta opioid heterodimer, MC4R agonist counter-screen. U2OS PathHunter beta-arrestin, beta-gal luminescence; percent of deltorphin B response, DMSO zero. activation, % at 9.2 µM. 2,400 tested, 5.8% active. shares compounds with MC4R ag barr;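 active = mean activation across replicates exceeds the hit threshold derived in the earlier primary screen, cut at about 18% in these data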;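 note: 100% = deltorphin B at 0.9 µM final and 0% = DMSO alone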
Starred values were filed as active, the others as inactive; . = no result shown.

SMILES	HTR2A ag	Lipid droplet	NTR1 agonist	MC4R antagonist	PREPL inh	MC4R ag barr	MC4R barr ag	MOR-DOR barr ag
O=C(Nc1cc2c3c(c1)CC(=O)N3CCC2)C1CC1	6	.	0	6	17	-1	.	.
Cc1ccc(-c2nnc(-c3ccc(NC(=O)Cc4cccs4)cc3)o2)cc1	7	.	4	-2	2	36*	22*	5
Cc1nnc(N2CCCC(C(=O)NCc3ccc(OC(C)C)cc3)C2)c2nn(-c3ccccc3)c(C)c12 (stereo unspecified)	4	-6	13	8	26	12*	4	3
CCCCCCn1cc(CN2CC(N3CCN(C)CC3)CS2(=O)=O)nn1 (stereo unspecified)	7	.	.	.	.	.	.	.
O=C(Nc1ccc2oc(-c3cccc(F)c3)nc2c1)c1ccccc1F	0	9	3	7	-4	27*	16*	4
Cc1cc(=O)[nH]c(-n2ncc(C#N)c2N)n1	1	12	0	2	18	1	.	.
Cc1cc(C)c(CN2CCN(CCCn3cnc(C(=O)Nc4ccc(C)c(C)c4)n3)CC2)c(C)c1	2	.	.	1	.	16*	24*	10
Clc1ccccc1-c1cnc2sc(NCc3ccc4c(c3)OCO4)nn12	-2	.	.	-5	.	22*	13*	9
O=C(Nc1ccc(N2CCCC2)c(Cl)c1)c1ccc([N+](=O)[O-])cc1	-2	-10	0	3	16	21*	6	9
NC(Cc1ccc(F)cc1)c1csc(Nc2cc(Oc3ccccc3)ncn2)n1 (stereo unspecified)	-7	.	.	-3	.	13*	14*	12
CC(C)(C)NCC(=Cc1ccccc1)C(=O)c1ccccc1	-6	.	.	7	.	-2	.	.
CCC(c1nnc(SCC(=O)Nc2cccnc2Cl)n1-c1ccccc1)N(C)C (stereo unspecified)	-1	-6	0	-4	4	-2	.	.
Cc1ccccc1OCC(=O)Nc1ccc2c(c1)C(=O)c1ccccc1C2=O	3	-4	7	2	14	22*	8.9*	4
COc1ccc(/C=C/C(=O)c2ccc([N+](=O)[O-])o2)cc1OC	.	.	-2	.	8	.	.	.
c1cc(CCCc2ccncc2)ccn1	1	.	0	5	6	1	.	.
Cc1ccc(C(=O)Cn2nnc(-c3cccs3)n2)cc1	-5	1	2	4	-11	-1	.	.
COc1cc(-c2cnc3c(NC=O)cc(-c4cccc(C(F)(F)F)c4)cn23)cc(OC)c1OC	-4	.	.	-1	.	18*	7	5
Cc1cccc(-n2nnnc2SCC(=O)c2cc(C)n(Cc3ccco3)c2C)c1	0	.	12	6	-7	27*	16*	4
COCCOc1ccc(C(F)(F)F)cc1NC(=O)c1ccc(C)cc1	3	-22	0	-2	5	15*	1	6
Cc1ccc(SCC(=O)Nc2ccc(C(=O)Nc3ccc(O)cc3)cc2)cc1	1	3	0	-5	-9	11*	1	1
Cc1cccc(-c2c3c(nc4c2c(=O)n(C)c(=O)n4C)-c2ccccc2C3O)c1 (stereo unspecified)	-1	.	2	25	3	1	.	.
COc1ccc2c(c1OC)C(=O)N1C2SC(C)(C)[C@H]1C(=O)NCC(C)C (stereo partly specified)	0	.	0	4	-7	-1	.	.
O=C(COc1cc(Cl)ccc1Cl)Nc1ccc2[nH]c(=O)[nH]c2c1	0	.	0	1	13	12*	2	7
O=C1CC(SC(=NCc2ccc3c(c2)OCO3)Nc2ccccc2)C(=O)N1c1ccccc1 (stereo unspecified)	4	-15	2	5	1	21*	1	9
COc1ccc(C(=O)Nc2ccccc2-c2nnn(CC(N)=O)n2)cc1	2	.	.	4	.	1	.	.
SMILES	HTR2A ag	Lipid droplet	NTR1 agonist	MC4R antagonist	PREPL inh	MC4R ag barr	MC4R barr ag	MOR-DOR barr ag
CC(C)C1OC(CCc2ccccc2)Cc2[nH][nH]c(=O)c21 (stereo unspecified)	0	.	.	.	.	.	.	.
COc1ccc(-c2cc(C(=O)OCC(=O)N(C)C3CCS(=O)(=O)C3)c3ccccc3n2)cc1OC (stereo unspecified)	2	8	1	-9	-4	-3	.	.
CN(C)c1ccc(/C=N\Nc2nc(-c3ccccc3)cc(=O)[nH]2)cc1	-5	2	4	-1	14	27*	4	5
Cn1c(SCC(=O)c2ccc3c(c2)Cc2ccccc2-3)nnc1-c1ccccc1	-2	.	0	0	-5	11*	9.4*	7
COc1cccc(Cn2c3ccc(NC(=O)CCc4ccc(F)cc4)cc3c(=O)n2C)c1	4	.	.	-16	.	0	.	.
CCn1ccnc1CNC(=O)C1CCC(=O)N(Cc2cccc(C(F)(F)F)c2)C1 (stereo unspecified)	6	2	0	8	-4	-1	.	.
CCC(=O)N(Cc1ccco1)c1nc(-c2cc(OC)ccc2OC)cs1	10	-19	8	-3	-7	9.7*	9.1*	5
Cc1cccc2cc(COC(=O)c3cccs3)c(=O)[nH]c12	-1	9	4	9	-12	23*	1	4
Cc1ccc(S(=O)(=O)NCCC(=O)O)cc1	9	-8	0	1	4	6	.	.
COc1ccc(C(=O)Cn2c(C(=O)/C=C/c3ccccc3)nc3ccccc32)cc1	8	16	17	11	3	23*	9.4*	4
NC(CCc1ccccc1)c1csc(Nc2nncc3ccccc23)n1 (stereo unspecified)	5	.	.	4	.	16*	12*	9
Cc1ccc(-c2c(C)c(-c3ccc(F)cc3)nc(N)c2C#N)o1	-1	.	4	10	6	13*	1	10
CCc1nc2c(OC)cccn2c1N(C)C(=O)c1ccccc1F	2	.	.	6	.	0	.	.
Cn1nc(-c2ccccc2)c(CO)c1Oc1ccc(F)cc1	7	7	-1	-2	-11	-2	.	.
CCOc1ccc(Nc2oc(-c3cccs3)nc2C#N)cc1	8	8	2	-2	16	18*	5	10
